Published values collected from several papers.
Each line is one published result; the experiments were not run side by side.
murC: UDP-N-acetylmuramate--L-alanine ligase (murC, Escherichia coli K-12, UniProt P17952)
BMP2K: BMP-2-inducible protein kinase (BMP2K, Homo sapiens, UniProt Q9NSY1)
Grm1: Metabotropic glutamate receptor 1 (Grm1, Rattus norvegicus, UniProt P23385)
MTNR1A: Melatonin receptor type 1A (MTNR1A, Homo sapiens, UniProt P48039)

Nc1ncnc2occ(-c3ccc(NC(=O)Nc4cc(C(F)(F)F)ccc4F)cc3)c12 — remaining signal (Receptor-type tyrosine-protein kinase FLT3 (FLT3, Homo sapiens, UniProt P36888, N841I); cell-free assay, inhibitor; 20 µM): 0.75%
O=C(Cc1ccc2c(c1)OCO2)Oc1ccccc1C=NNS(=O)(=O)c1ccc2ccccc2c1 — remaining activity (murC; enzyme activity, inhibitor, absorbance; 100 µM): 57%
NS(=O)(=O)c1ccc(CNc2nc(Nc3cccc(NC(=O)N4CCCC4)c3)ncc2C2CC2)cc1 — remaining activity (BMP2K; enzyme activity, inhibitor, radiometric; 1 µM): 64%
N#Cc1ccc(COc2ccccc2C=NNS(=O)(=O)c2ccccc2[N+](=O)[O-])cc1 — remaining activity (murC; enzyme activity, inhibitor, absorbance; 100 µM): 95%
O=C(Nc1ccc(N2C(=O)c3ccccc3C2=O)c(Cl)c1)c1ncccc1O — Emax (Grm1; calcium signal, positive allosteric modulator; T-REx-293): 105%
O=C(O)C(=O)Cc1ccccc1 — Km (Macrophage migration inhibitory factor (MIF, Homo sapiens, UniProt P14174); enzyme activity, substrate): 760 µM
CCCOc1ccc(OC)c(F)c1C(=O)c1ccc(C(=O)N[C@@H]2CNC[C@H]2NC(=O)c2ccc3[nH]ncc3c2)cc1 — remaining activity (Rho-associated protein kinase 2 (ROCK2, Homo sapiens, UniProt O75116); enzyme activity, inhibitor; 0.1 µM): 25%
O=C(Nc1ccc(C=NNS(=O)(=O)c2ccc3ccccc3c2)cc1)c1ccc([N+](=O)[O-])cc1 — remaining activity (murC; enzyme activity, inhibitor, absorbance; 50 µM): 71%
COc1ccc2c(c1)C(CNC(N)=O)Cc1ccccc1C2 (stereo not shown) — Emax (MTNR1A; GTPγS binding, agonist, radiometric; cell membranes): 8%
NS(=O)(=O)c1ccc(CNc2nc(Nc3cccc(NC(=O)N4CCCC4)c3)ncc2Br)cc1 — remaining activity (BMP2K; enzyme activity, inhibitor, radiometric; 1 µM): 1%
O=C(Nc1ccc(C=NNS(=O)(=O)c2ccc3ccccc3c2)cc1)c1cc([N+](=O)[O-])cc([N+](=O)[O-])c1 — remaining activity (murC; enzyme activity, inhibitor, absorbance; 100 µM): 72%
O=C(NCCCNc1nc(Nc2cccc(NC(=O)N3CCCC3)c2)ncc1Br)C1CCC1 — remaining activity (BMP2K; enzyme activity, inhibitor, radiometric; 1 µM): -1%
COc1cc(I)c2[nH]cc(CCNC(C)=O)c2c1 — Emax (MTNR1A; β-arrestin recruitment, agonist; CHO-K1; 90 min): 95%
Oc1ccc(-c2nc(-c3ccncc3)c(-c3ccc(F)cc3)[nH]2)cc1 — ΔTm (BRWD3 (Homo sapiens, UniProt Q6RI45); thermal stability, DSF; 10 µM): 0.66 °C
O=C(Nc1ccc(N2C(=O)c3ccccc3C2=O)c(Cl)c1)c1ncccc1Cl — Emax (Grm1; calcium signal, positive allosteric modulator; T-REx-293): 77%
CCc1ccc2scc(CCNC(C)=O)c2c1 — Emax (MTNR1A; cAMP, agonist, TR-FRET; CHO-K1; 20 min): 75%
FC(F)(F)Oc1cccc(-c2cnc3ccc(-c4ccncc4)nn23)c1 — remaining binding (Serine/threonine-protein kinase MRCK gamma (CDC42BPG, Homo sapiens, UniProt Q6DT37); cell-free assay, competition with immobilised ligand; 5 µM): 18%
N#Cc1ccc(COc2ccccc2C=NNS(=O)(=O)Cc2ccccc2)cc1 — remaining activity (murC; enzyme activity, inhibitor, absorbance; 100 µM): 100%
CC(CCC(=O)NCC(=O)O)C1CCC2C3CCC4CC(O)CCC4(C)C3CC(O)C12C (stereo not shown) — ΔTm (Serine hydroxymethyltransferase, cytosolic (SHMT1, Homo sapiens, UniProt P34896); thermal stability; 50 µM): 9.2 °C
Cc1ccc(C(=O)Nc2ccc(CN3CCN(C)CC3)c(C(F)(F)F)c2)cc1C#Cc1cnc2cccnn12 — remaining signal (Ephrin type-B receptor 6 (EPHB6, Homo sapiens, UniProt O15197); cell-free assay; 23.5 nM): 85%
COc1ccc2ncn(CCNC(C)=O)c2c1 — Emax (MTNR1A; GTPγS binding, agonist, radiometric; cell membranes): 53%
Cc1nn(CC(F)(F)F)cc1Nc1ncc(C2CC2)c(NCCCNC(=O)C2CCC2)n1 — remaining activity (BMP2K; enzyme activity, inhibitor, radiometric; 1 µM): 73%
COc1ccc2[nH]cc(CCNC(C)=O)c2c1I — Emax (MTNR1A; β-arrestin recruitment, agonist; CHO-K1; 90 min): 91%
Cc1nn(CC(F)(F)F)cc1Nc1ncc(Br)c(NCCc2cnc[nH]2)n1 — remaining activity (BMP2K; enzyme activity, inhibitor, radiometric; 1 µM): 47%
COc1cc2c(CCNC(C)=O)c[nH]c2cc1I — Emax (MTNR1A; β-arrestin recruitment, agonist; CHO-K1; 90 min): 101%
Cc1nn(CC(F)(F)F)cc1Nc1ncc(Br)c(NCCCNC(=O)C2CCC2)n1 — remaining activity (BMP2K; enzyme activity, inhibitor, radiometric; 1 µM): 19%
COc1cc2c(CCNC(C)=O)c(I)[nH]c2cc1[N+](=O)[O-] — Emax (MTNR1A; cAMP, agonist, TR-FRET; CHO-K1; 20 min): 92%
O=C(NCCCNc1nc(Nc2cccc(NC(=O)N3CCCC3)c2)ncc1I)c1cccs1 — remaining activity (BMP2K; enzyme activity, inhibitor, radiometric; 1 µM): 1%
